# Screening results deposited in PubChem BioAssay by several laboratories.
# PG9 binder: small molecules binding HIV-1 gp120 antibody PG9; 0.43% of 360,000 active; inhibition, % at 6.7 µM; TR-FRET gp120-PG9 antibody binding; AID 624416; in the data active = inhibition above about 8.5%
# NR2E3 ag-1: NR2E3 (human) agonism; AID 2300; inhibition of corepressor binding, % at 4.78 µM; 0.12% of 320,000 active; GST-NR2E3/biotin-RetCOR TR-FRET, 1536-well; Q9Y5X4;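 active = percent inhibition above the cutoff of mean plus 3 SD of all tested compounds, set per screening campaign, cut at about 20% in these data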
# Target sequence (Q9Y5X4 whole entry, looked up): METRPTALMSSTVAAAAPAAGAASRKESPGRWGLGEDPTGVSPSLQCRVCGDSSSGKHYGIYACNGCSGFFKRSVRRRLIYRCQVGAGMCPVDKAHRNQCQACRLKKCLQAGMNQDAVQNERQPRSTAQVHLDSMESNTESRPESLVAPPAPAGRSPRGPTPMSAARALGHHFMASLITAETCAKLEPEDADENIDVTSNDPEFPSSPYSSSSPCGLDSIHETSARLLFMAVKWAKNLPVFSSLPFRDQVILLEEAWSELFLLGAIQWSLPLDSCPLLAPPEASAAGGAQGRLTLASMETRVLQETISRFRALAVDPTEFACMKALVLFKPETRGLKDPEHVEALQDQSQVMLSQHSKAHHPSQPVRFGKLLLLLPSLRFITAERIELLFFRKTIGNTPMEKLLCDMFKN
#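 Material: NR2E3–RetCOR corepressor complex / Amount: 1.35 nM GST-NR2E3 / Medium: Tris pH 7.5 / Compound: single nominal compound dose of 4.8 µM / Incubation: 5 h at 4 °C / Technique: TR-FRET, Eu(K)-anti-GST donor, streptavidin-D2 acceptor, ex 340, em 617/671 nm / Read-out basis: percent loss of FRET ratio relative to control wells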
# NR2E3 ag-2: human photoreceptor-specific nuclear receptor agonism; Q9Y5X4; CHO-S Gal4-NCOR/VP16-NR2E3 two-hybrid, luciferase; inhibition of corepressor binding, % at 3.98 µM; 0.35% of 360,000 active;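 active = inhibition above the mean of all tested compounds plus 3 SD, cut at about 70% in these data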;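 also: higher means lower luciferase signal from less NR2E3 corepressor binding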
# NR1D1 modulator: modulates human Rev-erb alpha binding to DNA | P20393 | Rev-erbα–FITC-DNA binding, fluorescence polarization, 90 min | activity, % at 10 µM | 0.79% of 370,000 active | AID 1259318;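 active = activity above about 14%, limit read from the data; passing the limit was not always enough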
# PG9 bind confirm: PG9 antibody binding, confirmed | shares compounds with PG9 binder | TR-FRET PG9 antibody binding, biochemical | inhibition, % at 6.7 µM | 90% of 1,500 active; in the data active = inhibition above about 9%
# PGV04 counter: PGV04 control antibody binding, counter-screen; shares compounds with PG9 binder; TR-FRET PGV04 antibody-gp120 binding, biochemical; inhibition, % at 6.7 µM; 95% of 1,500 active; in the data active = inhibition above about 9.5%
# PG9 bind DR: small molecules binding HIV-1 gp120 antibody PG9 | shares compounds with PG9 binder | TR-FRET PG9 antibody-gp120 binding inhibition | IC50, µM | 95 tested, under 10 active | AID 651848; in the data active = IC50 below about 10 µM
# PGV04 binding DR: binds control antibody PGV04 in PG9 counter-screen. shares compounds with PG9 binder. TR-FRET binding to control antibody PGV04. IC50, µM. 20% of 95 active. AID 651937
# PG126 binding DR: counter-screen for PG9 binders: binding to control antibody PG126. shares compounds with PG9 binder. TR-FRET binding to antibody PG126, counterscreen. IC50, µM. 20% of 95 active
# A number is an active result; - = inactive; . = no result shown. Sampled rows, rich in hits. Any-hit rate of the full collection: about 1.4%. Rule as the data show it, unless noted: active = IC50 below about 9 µM; inactive = the rest.
SMILES,PG9 binder,NR2E3 ag-1,NR2E3 ag-2,NR1D1 modulator,PG9 bind confirm,PGV04 counter,others
CC1(C)OC(=O)C(OCC2CC2)=C1c1ccc(S(C)(=O)=O)cc1,.,.,.,-,.,.,
O=S1(=O)c2c(NCc3ccco3)cccc2Oc2ccccc2CN1Cc1cn(Cc2ccc(Cl)cc2)nn1,.,.,.,-,.,.,
COC(=O)CC1(C(=O)OC)Nc2cc(Cl)c(Cl)cc2S(=O)(=O)N1O (stereo not drawn),-,.,-,-,.,.,
CCOc1ccc(/C(O)=C2/C(=O)C(=O)N(c3ccccn3)C2c2ccc(Cl)cc2)c(C)c1 (stereo not drawn),11,.,-,-,13,19,
CCCCCCCC(=O)CC[C@@H]1[C@@H](C/C=C\CCCC(=O)O)[C@@H](O)C[C@H]1O,.,.,.,-,.,.,
CCCCC[C@@H](C)N1C[C@H](COCc2ccccc2)Oc2cc(N3CCC[C@H]3COC)ccc2S1(=O)=O,-,.,-,-,.,.,
O=C(c1ccc2ccccc2c1)c1cccc(F)c1C(=O)O,13,.,-,-,12,17,
CCOC(=O)c1[nH]c2ccc(OC)cc2c1NC(=S)N1CCN(c2ccccc2)CC1,11,-,-,-,-,9.5,
CCn1cnc2sc(C(=O)Nc3ccccc3OC)c(C)c2c1=O,53,-,-,-,46,65,
CCn1c(SCc2nc3ccccc3nc2C)nnc1-c1cccs1,-,-,-,-,.,.,
CCc1nnc(NC(=O)Cc2ccc(OCc3c(C)noc3C)cc2)s1,19,-,-,-,19,42,
Cc1cc2cc3c(cc2nc1SCC(=O)OC(C)C)OCCO3,17,-,-,-,23,26,
CCOC(=O)Cn1cc(C=O)c2ccccc21,-,-,-,-,.,.,
CCn1c(=S)[nH]c2c(c1=O)C(C)(C)Cc1ccccc1-2,24,.,-,-,14,12,PG9 bind DR=-;PGV04 binding DR=-;PG126 binding DR=-
COc1ccccc1C1C(C(=O)c2cc3ccccc3o2)=C(O)C(=O)N1CCN(C)C (stereo not drawn),12.8,-,-,-,23.8,34.0,
COC(=O)c1ccc(NC(=O)c2ccc(NC(=O)c3ccco3)cc2)cc1,19,-,-,-,17,11,PG9 bind DR=-;PGV04 binding DR=-;PG126 binding DR=-
O=C(NCCN1Cc2ccccc2C1=O)c1cccs1,50.0,-,-,-,10.1,11.2,
COc1cccc(NC(=O)Cn2c3ccc(OC)cc3c3nc4n(c(=O)c32)CCS4)c1,14,-,-,-,31,25,PG9 bind DR=-;PGV04 binding DR=9;PG126 binding DR=-
CCN1CCN(Cc2ccc(NC(=O)c3ccc(C)c(NC(=O)c4nccn4C)c3)cc2C(F)(F)F)CC1,-,-,-,-,.,.,
COc1ccc(NC(=O)CCNC(=O)c2ccccc2)cc1S(N)(=O)=O,-,-,-,-,.,.,
CCOc1ccc(-c2nn3c(-c4ccccc4)nnc3s2)cc1,-,-,-,-,.,.,
CCc1cc(Cl)c(OC)c(C(=O)NC[C@H]2CCCN2CC)c1O,.,.,.,-,.,.,
COc1cccc(CNC(=O)c2cc3c(C)nc4ccccc4c3o2)c1,-,-,-,-,.,.,
NC(=O)c1ccc(NC(=O)CNC(=O)c2sc3ccccc3c2Cl)cc1,18,-,-,-,22,28,
Cc1ccc(C(=O)C2=C(O)C(=O)N(c3ncccn3)C2c2ccccc2F)o1 (stereo not drawn),14,-,-,-,25,32,
SMILES,PG9 binder,NR2E3 ag-1,NR2E3 ag-2,NR1D1 modulator,PG9 bind confirm,PGV04 counter,others
O=C1C=Cc2cccc3ccc(O)c1c23,16,.,-,-,20,26,
COCCNC(=O)c1cc(-c2cccnc2)nc2ccc(Br)cc12,8.6,-,-,-,-,14,
CC(=O)c1cn(CC(=O)Nc2ccc(C)cc2)c2ccccc12,17,-,-,-,24,32,
CC(C)C[C@@H]1COc2cc(N3CCSCC3)ccc2S(=O)(=O)N1C,.,.,.,-,.,.,
O=C(Nc1nccs1)c1cc2sccc2n1Cc1ccc(F)cc1,9.4,-,-,-,15,19,
Cc1ccc(C(=O)C2=C(O)C(=O)N(c3ncccn3)C2c2ccc(F)cc2)o1 (stereo not drawn),16,-,-,-,18,27,
COC(=O)c1ccc(NC(=O)CN2CCC(NC(=O)c3ccccc3F)CC2)cc1,-,.,-,-,.,.,
CCCOc1ccc(/C(O)=C2\C(=O)C(=O)N(c3ccccn3)C2c2ccccc2F)cc1C (stereo not drawn),21,-,-,-,17,24,
COc1cc(C(=O)Nc2nc3ccc(C)cc3s2)ccc1OCc1c(C)noc1C,12,-,-,-,21,26,
COc1ccc(NS(=O)(=O)c2cccc(C(=O)N3CCN(Cc4ccc5c(c4)OCO5)CC3)c2)cc1,-,-,-,-,.,.,
COc1cc(C(=O)Nc2cccc(-c3nc4cc(C)ccc4o3)c2C)cc(OC)c1OC,12,-,-,-,17,27,
CN1C(=O)c2cc(NC(=O)Cc3cccs3)ccc2OC[C@@H]2O[C@@H](CC(=O)N[C@H]3CCN(Cc4ccccc4)C3)CC[C@@H]21,.,.,.,-,.,.,
O=C(O)c1ccccc1C(=O)c1cccc2c(Br)cccc12,54,.,-,-,68,83,
O=C(O)CCC(=O)N1CCN(c2nc(-c3ccccc3)c3cc(Br)ccc3n2)CC1,-,-,-,-,.,.,
CCOC(=O)c1[nH]c2ccc(OC)cc2c1NC(=S)N1CCN(c2cccc(Cl)c2)CC1,55,-,-,-,16,30,
O=[N+]([O-])c1ccc(NN=C2CC3CCC2C3)c([N+](=O)[O-])c1 (stereo not drawn),-,.,-,-,.,.,
Cc1cc(C)c2nc(SCC#N)cc(C)c2c1,-,-,-,-,.,.,
C#CCNC(=O)C[C@@H]1C[C@@]2(C(=O)OCC)CCCC=C2N(Cc2ccccc2)C1=O,-,.,.,-,.,.,
CC(=O)N(C)c1ccc(C=C2C=Cc3ccccc32)cc1,-,.,-,-,.,.,
Cc1ccc2c(n1)sc1c(N)ncnc12,24,-,-,-,22,32,
